Assay type in all cases: cell-based, mouse
Assay [1] has as its system 3T3L1 cells. The assay can be described thus: Live-cell binding/localization of FITC-labeled peptide at 4°C, 3T3L1. As to conditions: 3T3L1 fibroblast cells, 400 μM, 1 hour at 4°C, live imaging. Put shortly: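 3T3L1 fibroblasts grown in DMEM/F12 with 10% bovine calf serum and plated on glass chamber slides. Given 400 μM FITC-linked D-form test peptide for 1 h at 4°C. Then either 1 h with live caspase-3/7 FLICA indicator at 4°C (time 0), or 30 min, 2 h or 4 h at 37°C before 1 h with indicator. Washed in cold PBS and imaged live without fixation.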

In assay [2] the test system is EpH4 cells. Briefly: Apoptosis scored as caspase-3 positive cells. As to conditions: mean ± SEM; for percentage of cells containing caspase-3 (apoptosis): 2 mM peptide; for percent apoptosis (caspase-3 positive cells): 200 μM peptide, 16 hours at 37°C. The method, boiled down:
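EpH4 monolayers were exposed for 16 h to test compound over a dose range and fixed in 2% PFA (15 min RT). Then 0.5% Triton X-100 for 5 min and 2% BSA for 1 h. Primary: rabbit anti-cleaved caspase-3 (1:100), ± rat anti-ZO-1 (1:50), 1 h. Secondary: Cy3/FITC (1:150), 45 min. Percent positive cells scored; mean ± SEM, n=3-6 wells; unpaired t-test versus untreated.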

In assay [3] the test system is EpH4 cells. The assay can be described thus: Live-cell binding/localization of FITC-labeled peptide at 4°C, EpH4. As to conditions: 400 μM, 1 hour at 4°C; for localization/binding of FITC-peptide at the plasma membrane: live imaging; for fluorescence intensity of FITC: washed in ice cold PBS, background subtracted, mean ± SEM, n=3 separate cultures, p=0.007. Put shortly:
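EpH4 cells were incubated 1 h at 4°C with 400 μM FITC-labelled test compound. Washed in ice-cold PBS and imaged live, without fixation. FITC intensity was measured after background subtraction. Mean ± SEM, n=3 separate cultures.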

The test system of assay [4] is 3T3L1 cells. Briefly: Active caspase-3 and -7, live-cell fluorescent indicator, 3T3L1 fibroblasts. As to conditions: 3T3L1 fibroblast cells, 400 μM, 1 hour at 4°C then up to 4 hours at 37°C. Put shortly: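 Live imaging of EpH4 or 3T3L1 cells (3T3L1 in DMEM/F12 with 10% bovine calf serum, split 1:8 every 2-3 days). Cells received 400 μM FITC-labelled test compound for 1 h at 4°C. Active caspase-3/7 indicator was then applied for 1 h at 4°C (time 0), or after 30 min, 2 h or 4 h at 37°C. PBS wash, then fluorescence imaging.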

In assay [5] the test system is caspase-8. Briefly: Active caspase-8 by antibody, time course after warming from 4°C to 37°C. As to conditions: EpH4 cells, 400 μM, 16 hours at 4°C, then 4 hr at 37°C. The method, boiled down: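 EpH4 cells grown 4–5 days on glass chamber slides to form tight junctions, in DMEM with 5% FBS and 10 mM Hepes. Exposed to 400 μM FITC-labelled D-form test peptide for 16 h at 4°C (final DMSO <0.5%). Then fixed (time 0) or moved to 37°C for 30 min, 2 h or 4 h. Fixed in 2% paraformaldehyde, permeabilised, BSA-blocked, immunostained for claudin-4 and active caspase-8, then imaged.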

A further assay concerns caspase-3. Briefly: Active caspase-3. As to conditions: EpH4 cells. The method, boiled down: (§1)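 EpH4 cells were grown 4-5 days on 8-well chamber slides to form tight junctions, then exposed to test compound or control peptide for 8, 16 or 24 h (DMSO <0.5% final). For the last 1 h, growth medium held 1X FLICA probe (sulforhodamine-DEVD-fmk for caspase-3/7; carboxyfluorescein-LETD-fmk for caspase-8). Optional 1 μM Hoechst 33342, 5 min 37°C; HBSS wash; 2% PFA, 15 min RT. Mean ± SEM, n=3-6.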

The next assay relates to claudin-4. The assay can be described thus: Claudin-4 localization by immunofluorescence. As to conditions: EpH4 cells; for claudin-4 localization, time course: 400 μM, 16 hours at 4°C; for claudin-4 localization: 16 hours.
Assay [6] concerns EpH4 cells. The assay can be described thus: TUNEL staining. The method, boiled down: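 EpH4 cells on chamber slides were exposed to 350 μM test compound or control peptide for 8, 16 or 24 h. Fixed in 2% PFA and permeabilised in 1% sodium citrate with 0.1% Triton X-100. TUNEL staining used a TMR-red in situ cell death kit per manufacturer. Mean ± SEM, n=3-6.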
The test system of assay [7] is caspase-8. The assay can be described thus: Active caspase-8, live-cell fluorescent indicator. As to conditions: EpH4 cells, 16 hours of peptide, indicator added during the last hour. The method, boiled down:
as §1

For a further assay, the system named is claudin-3. The assay can be described thus: Claudin-3 localization by immunofluorescence. As to conditions: EpH4 cells, 16 hours, co-stained with ZO-1. The method, boiled down:
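EpH4 monolayers were exposed to peptide for 16 h, then fixed in 2% paraformaldehyde for 15 min at room temperature. Permeabilised with 0.5% Triton X-100 and blocked 1 h in 2% BSA. Stained 1 h with rabbit anti-claudin-3 (1:200) and rat anti-ZO-1 (1:50), then 45 min with fluorophore-conjugated donkey secondaries (1:150). Nuclei counterstained with DAPI; confocal z-stacks imaged.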

* marks the point of attachment. FITC = O=C1OC2(c3ccc(O)cc3Oc3cc(O)ccc32)c2ccc(NC(=S)*)cc21

As to {FITC}-DFYNP-NH2, the “localization/binding of FITC-peptide at the plasma membrane” value in the assay with 3T3L1 cells [1] is listed as “does not, however, appear to bind to the plasma membranes”; with EpH4 cells [3] it was “localizes to the plasma membrane at the sites of cell junctions”. Also, the “percent apoptosis (caspase-3 activation)” value in the assay with EpH4 cells [2] (800 μM peptide, 16 hours, n=3-6) is 10.58±0.83%. Further, the “fluorescence intensity of FITC” value in the assay with EpH4 cells [3] came out at 82.71±5.80. The “caspase-3 and/or -7 activation, live cells” value is “no caspase activation” with 3T3L1 cells [4] and “significantly increased” in the assay with caspase-3 (400 μM, 1 hour at 4°C then 4 hours at 37°C). The “caspase-8 activation, time course” value in the assay with caspase-8 [5] is on record as “significant caspase-8 activation”. The “claudin-4 localization, time course” value in the assay on claudin-4 (then 30 min at 37°C) is recorded as “significant amount of claudin-4 mis-localization”; in the assay with claudin-4 (then 4 hr at 37°C), “significant claudin-4 mis-localization”. For the same substance, in the assay with claudin-4 (800 μM peptide), the claudin-4 localization entry is given as “mis-localization of claudin-4 away from tight junctions”.

With {FITC}-DGYNP-NH2 [FITC-D(G)YNP], in the assay with EpH4 cells [3], the “localization/binding of FITC-peptide at the plasma membrane” value is on record as “binds poorly” and the “fluorescence intensity of FITC” value came to 18.38±9.26.

With Ac-C-DFYNP-C-OH (disulfide) [peptide 2], the “percentage of cells containing caspase-3 (apoptosis)” value (“percentage” below) in the assay with EpH4 cells [2] (16 hours, n=3-6) was 9.22 ± 0.65%.

On to LYQY [reference compound], for which the claudin-4 localization result with claudin-4 (350 μM peptide, anti-claudin-4) is reported as “no effect”.

As for “Ac-C-DFYNP-C-amide (disulfide) [disulfide-bridged D-peptide]”, the “percent apoptosis (caspase-3 positive cells)” value in the assay with EpH4 cells [2] (n=3-6) turned out to be 16.46 ± 0.51%. Besides, the “percentage” value with EpH4 cells [2] (16 hours, n=3-6, listed as D-peptide) is reported as 100%.

In the case of “NH2-C-DFYNP-C-OH (disulfide) [peptide 1]”, the “TUNEL staining compared to control peptide treated cells” value in the assay with EpH4 cells [6] (350 μM, 8, 16 or 24 hours) is recorded as “significantly increased”. Also, in the assay with EpH4 cells [6] (350 μM, tested at 8, 16 or 24 hours), the “time of peak TUNEL staining” value is ~16 h. Further, the “percentage” value in the assay on EpH4 cells [2] (16 hours, n=3-6) turned out to be 7.17 ± 1.24%. In addition, in the assay with caspase-8 [7], the “cells with activated caspase-8 compared to control” value is on record as “significant number of cells”. Also, in the assay on caspase-3 (16 hours of peptide, indicator added during the last hour), the “cells with activated caspase-3 compared to control” value is reported as “significant number of cells”. Besides, the claudin-4 localization entry in the assay on claudin-4 (400 μM peptide, anti-claudin-4) is recorded as “mis-localization”.

On to Ac-DGYNP-amide [D(G)YNP], for which the “percent apoptosis (caspase-3 positive cells)” value in the assay on EpH4 cells [2] (n=3-6) is recorded as 1.46±0.53%. The “percentage” value in the assay on EpH4 cells [2] (16 hours, n=3-6) came out at 1.34±0.21%. Besides, in the assay with claudin-3 (400 μM peptide), the claudin-3 localization entry was “remained restricted to the tight junctions”. Also, in the assay on claudin-4 (400 μM peptide, anti-claudin-4), the claudin-4 localization result was “not affected”.

Turning to “Ac-C-DFYNP-C-amide (disulfide) [peptide 3]”, the “percentage” value in the assay on EpH4 cells [2] (16 hours, n=3-6) is reported as 7.96 ± 0.75%; with EpH4 cells [2] (16 hours, n=3-6, listed as L-peptide), “about 7%”.

Consider Ac-DFYNP-amide [linear D-peptide], for which, in the assay with EpH4 cells [2] (n=3-6), the “percent apoptosis (caspase-3 positive cells)” value is on record as 12.27±0.72%. Besides, the claudin-3 localization result in the assay with claudin-3 (linear D-peptide) is recorded as “mis-localization away from tight junctions”. Also, in the assay on claudin-4 (linear D-peptide, co-stained with ZO-1), the claudin-4 localization entry is “mis-localized”.

Values taken from PMC3080100 (Chemical biology & drug design, 2011).
